Results published in the array DNA melting data of Ke et al. (doi:10.1101/2024.01.08.574731).

Experiments:
[1] = folding enthalpy; higher = less favourable; fluorescence melt of hairpins on a sequencing array, two-state fit; conditions: sodium 0.088 M
Procedure, shortened: (§1)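 Bootstrapped two-state fits yielded melting temperature and folding enthalpy for library hairpins. Cy3 fluorescence, with annealed Cy3 and quencher oligos, was imaged on a sequenced MiSeq flow cell in 50 mM Na-HEPES pH 8.0, 25 mM NaCl in 2.5 °C steps up to 60 °C, and normalised to pre-quench Cy3 and to control constructs. Four replicates were combined by inverse variance, and fitted temperatures were raised by 9.35 °C to match UV melts.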

[2] = melting temperature; fluorescence melt of hairpins on a sequencing array, two-state fit, raised by 9.35 °C to match UV melts; conditions: sodium 0.088 M
Procedure, shortened: as §1

Sequence | folding enthalpy [1] [kcal/mol] | Tm [2] [°C]
GGGCAGGGAAACCTGCTC (.(((((....))))).) | -20 | 59.6
GGGCAGGGAAACCTGTCC ((.((((....)))).)) | -43.9 | 57.1
GGGCATACGAAAGTACCC (((..(((....)))))) | -19.6 | 34.7
GGGCATGGAAACGTGCTC (.(((.(....).))).) | -20.8 | 45
GGGCCACGAAAGTGTCCC (((.(((....))).))) | -45.3 | 57.3
GGGCCAGCGAAAGCTCCC (((..(((....)))))) | -14.5 | 40.3
GGGCCAGGAAACTGGCTC (.(((((....))))).) | -16.1 | 61
GGGCCATCGAAAGATCCC (((..(((....)))))) | -16.4 | 31.6
GGGCCCGAAAGGGAACCC ((((((....)))..))) | -15.6 | 57.5
GGGCCCGAAAGGGCTCCC ((((((....)))..))) | -9.89 | 59.7
GGGCCCGAAAGGGGTCCC ((((((....)))..))) | -14.5 | 66.2
GGGCCCGAAAGGGTTCCC ((((((....)))..))) | -15.2 | 51.5
GGGCCCGGAAACAGGCCC (((((.(....).))))) | -34.2 | 59.1
GGGCCCTCGAAAGAGCCC (((..(((....)))))) | -23 | 48.1
GGGCCGCGAAAGCGACCC (((.(((....))).))) | -29.7 | 68.8
GGGCCGGGAAACCAGCCC ((((.((....)).)))) | -49.3 | 54.3
GGGCCGGGAAACCGGCTC (.(((((....))))).) | -15.4 | 66.8
GGGCCGTCGAAAGACCCC (((..(((....)))))) | -16.6 | 44.4
GGGCGCGAAAGCGGGCCC ((((((....)))..))) | -13.4 | 64.8
GGGCGCTCGAAAGAGCCC (((..(((....)))))) | -14 | 56.9
GGGCGGGGAAACCCGCTC (.(((((....))))).) | -15.2 | 64.7
GGGCGTACGAAAGTACCC (((..(((....)))))) | -17.4 | 50.2
GGGCGTCGAAAGACCCC (((.(((....)))))) | -37.1 | 58.9

Sequence | folding enthalpy [1] [kcal/mol] | Tm [2] [°C]
GGGCGTGGAAACACGCTC (.(((((....))))).) | -14.5 | 62.4
GGGCTAGCGAAAGCTCCC (((..(((....)))))) | -15.1 | 38.8
GGGCTAGGAAACCAGCCC (((((.(....).))))) | -44.8 | 54.1
GGGCTAGGAAACTAACCC (((.(((....))).))) | -31.5 | 39.2
GGGCTCACGAAAGTGCCC (((..(((....)))))) | -21 | 51.9
GGGCTCCGAAAGGAACCC (((.(((....))).))) | -44.1 | 56.5
GGGCTCGAAAGAGCTCCC ((((((....)))..))) | -10.6 | 50
GGGCTCGAAAGAGGCCCC ((((((....)))..))) | -12.3 | 67
GGGCTGGGAAACCAACCC (((.(((....))).))) | -30 | 49
GGGCTGGGAAACCGGTCC ((.(.((....)).).)) | -44.6 | 49.2
GGGCTGGGAAACTGGCCC ((((..(....)..)))) | -48.3 | 54.3
GGGCTTACGAAAGTACCC (((..(((....)))))) | -20.9 | 34.4
GGGCTTGAAAAAGCCC ((((((....)))))) | -35.8 | 68.1
GGGCTTGGAAACGAGCCC (((((.(....).))))) | -51.4 | 59.2
GGGGAACGAAAGTTACCC (((.(((....))).))) | -47.9 | 60.6
GGGGAACGAAAGTTGCCC (((.(((....))).))) | -39.1 | 64
GGGGAATCGAAAGATCCC (((..(((....)))))) | -22.5 | 49.1
GGGGACGAAAGTCAACCC ((((((....)))..))) | -17.6 | 49
GGGGACGAAAGTCGGCCC ((((((....)))..))) | -27.2 | 56.4
GGGGACGGAAACACCCCC ((((..(....)..)))) | -22.6 | 34.8
GGGGACGGAAACGTCTCC ((.((((....)))).)) | -27.5 | 57.2
GGGGACGGAAACGTTCCC (((.(((....))).))) | -43.9 | 61.4
GGGGAGGAAACTCCCC ((((((....)))))) | -36.9 | 66.3

Sequence | folding enthalpy [1] [kcal/mol] | Tm [2] [°C]
GGGGAGGGAAACCTTCCC (((.(((....))).))) | -33 | 53.4
GGGGATCGAAAGATTCCC (((.(((....))).))) | -53.6 | 57.5
GGGGATGGAAACACCCCC ((((.((....)).)))) | -26.4 | 49
GGGGATGGAAACATTCCC (((.(((....))).))) | -40.9 | 51.6
GGGGCCGAAAGGCCGCCC ((((((....)))..))) | -9.69 | 56.9
GGGGCGGGAAACCGCTCC ((.((((....)))).)) | -19.8 | 66.9
GGGGCGGGAAACCGTCCC (((.(((....))).))) | -34.9 | 67.7
GGGGCGTCGAAAGACCCC (((..(((....)))))) | -16.9 | 57.3
GGGGCTGGAAACGGCCCC (((((.(....).))))) | -40.7 | 66.8
GGGGCTGGAAACGGCCTC (.(((.(....).))).) | -20.8 | 50.2
GGGGGACGAAAGTCTCCC (((.(((....))).))) | -34.4 | 66
GGGGGAGAAATCCCCC ((((((....)))))) | -29.9 | 65.5
GGGGGAGGAAACTCTCCC (((.(((....))).))) | -38 | 52.7
GGGGGAGGAAACTTCCCC ((((.((....)).)))) | -47.8 | 54.4
GGGGGCGAAAGCCCTCCC ((((((....)))..))) | -9.75 | 51.9
GGGGGCGAAAGCCGACCC ((((((....)))..))) | -15.1 | 54
GGGGGCGAAAGCCGTCCC ((((((....)))..))) | -13.7 | 49.4
GGGGGCGAAAGCCTACCC ((((((....)))..))) | -15 | 49.8
GGGGGCGAAAGCCTCCCC ((((((....)))..))) | -11.5 | 61.4
GGGGGCGAAAGCCTGCCC ((((((....)))..))) | -13.7 | 43.8
GGGGGCGGAAACGCCCTC (.(((((....))))).) | -11.6 | 63.4
GGGGGCGGAAACGCTCCC (((.(((....))).))) | -32.6 | 67.6
GGGGGGGGAAACCCCCTC (.(((((....))))).) | -12.5 | 67.8

Sequence | folding enthalpy [1] [kcal/mol] | Tm [2] [°C]
GGGGGTGGAAACGCCCCC (((((.(....).))))) | -28.9 | 66.9
GGGGTACCGAAAGGTCCC (((..(((....)))))) | -27.5 | 56.7
GGGGTACGAAAGTAACCC (((.(((....))).))) | -34.1 | 60.9
GGGGTAGGAAACTACCTC (.(((((....))))).) | -20 | 48
GGGGTAGGAAACTACTCC ((.((((....)))).)) | -30.1 | 47.6
GGGGTCGAAAGACTTCCC ((((((....)))..))) | -15.6 | 39
GGGGTCGGAAACGGCCCC ((((.((....)).)))) | -31.7 | 67.9
GGGGTGAAAACCCC (((((....))))) | -21.1 | 66.6
GGGGTGGAAACACCCC ((((((....)))))) | -38.9 | 68.8
GGGGTGGGAAACCACCTC (.(((((....))))).) | -16.2 | 55.2
GGGGTGGGAAACCGCCTC (.((.((....)).)).) | -18.6 | 49.6
GGGGTGGGAAACCGCTCC ((.(.((....)).).)) | -21.9 | 47.7
GGGGTTCGAAAGAACCC (((.(((....)))))) | -17.9 | 69.3
GGGGTTGGAAACAGCCCC ((((.((....)).)))) | -44.7 | 57.9
GGGGTTGGAAACGACCTC (.(((.(....).))).) | -20.7 | 40.3
GGGTAACCGAAAGGTCCC (((..(((....)))))) | -18 | 45.8
GGGTAACGAAAGTTCCC (((.(((....)))))) | -24.4 | 50.1
GGGTAAGGAAACTCACCC ((((.((....)).)))) | -28.4 | 36.8
GGGTACCCGAAAGGGCCC (((..(((....)))))) | -18.6 | 47.8
GGGTACGAAAGTAATCCC ((((((....)))..))) | -20.7 | 39
GGGTACGAAAGTACACCC ((((((....)))..))) | -13.4 | 50.2
GGGTACGAAAGTAGACCC ((((((....)))..))) | -19.2 | 46.2
